Assay results as given in ChEMBL document CHEMBL1134545, “Design, synthesis, DNA binding, and biological evaluation of water-soluble hybrid molecules containing two pyrazole analogues of the alkylating cyclopropylpyrroloindole (CPI) subunit of the antitumor agent CC-1065 and polypyrrole minor groove binders” (J Med Chem, 2001).
≈ marks a conversion by molar mass, not a printed value.

Legend:
Daudi = experiment: In vitro antitumor activity against Human B-lymphoblast (Daudi) cell lines.; type: functional, cell-based
Procedure, shortened: (§1)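 Cells seeded at 250 000-300 000 cells/mL and exposed to a range of compound concentrations. Incubation for 2-3 days at 37 °C, followed by Coulter counter cell counts. IC50 is the concentration that lowers cell number by 50%. Reported as mean ± SE from dose-response curves of at least three independent experiments.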

CCRF-CEM = experiment: In vitro antitumor activity against Human T-lymphoblast (CEM) cell lines.; type: functional, cell-based; procedure, shortened: as §1
L1210 [1] = experiment: In vitro antitumor activity against Murine leukemia (L1210) cell lines.; type: functional, cell-based; conditions: Mus musculus; procedure, shortened: as §1
FM3A = experiment: In vitro antitumor activity against Murine mammary carcinoma (FM3A) cell lines.; type: functional, cell-based; conditions: Mus musculus; procedure, shortened: as §1
MOLT-4 = experiment: In vitro antitumor activity against Human T-lymphoblast (Molt/4) cell lines.; type: functional, cell-based; procedure, shortened: as §1
E6SM [2] = experiment: Antiviral activity against herpes simplex virus-1 TK-VMW 1837 (HSV-1) in E6SM cell cultures; type: functional; conditions: Homo sapiens
Procedure, shortened: (§2)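 Confluent E6SM cells, grown in MEM with 10% inactivated FCS, 2 mM L-glutamine and 0.3% NaHCO3, inoculated with 100 CCID50 per well. After 1 or 2 h, residual virus removed. Cells then incubated in MEM with 2% FCS and varying compound concentrations for 3 days. MIC is the concentration reducing virus-induced cytopathicity by 50% versus untreated control, read when control CPE complete.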

E6SM [3] = experiment: Antiviral activity against […] in E6SM cell cultures; type: functional; conditions: Homo sapiens
Procedure, shortened: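 E6SM cells grown in MEM with 10% inactivated FCS, 2 mM L-glutamine and 0.3% NaHCO3, infected, then treated with varying compound concentrations. MIC is the concentration reducing virus-induced cytopathogenicity by 50%, recorded once CPE reached completion in untreated infected controls.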

E6SM [4] = experiment: Antiviral activity against herpes simplex virus-2 G (HSV-2) in E6SM cell cultures; type: functional; conditions: Homo sapiens
Procedure, shortened: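 Confluent E6SM cells (MEM, 10% inactivated FCS) were infected with HSV-2 strain G at 100 CCID50 per well. After 1 or 2 h, residual virus was removed and the cells were incubated in MEM with 2% FCS and varying compound concentrations. MIC is the concentration reducing cytopathicity by 50%, recorded when control infected cultures reached full CPE (3 days).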

E6SM [5] = experiment: Antiviral activity against herpes simplex virus-1 KOS (HSV-1) in E6SM cell cultures; type: functional; conditions: Homo sapiens; procedure, shortened: as §2
E6SM [6] = experiment: Minimum cytotoxic concentration required to cause a microscopically detectable alteration of normal cell morphology; type: functional; conditions: Homo sapiens
Procedure, shortened: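 E6SM cell cultures exposed to compound for the same duration as the antiviral assays. Cells examined under a microscope. MCC is the lowest concentration causing detectable alteration of normal cell morphology.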

E6SM [7] = experiment: Antiviral activity against herpes simplex virus-1 TK-KOS ACV (HSV-1) in E6SM cell cultures; type: functional; conditions: Homo sapiens; procedure, shortened: as §2
E6SM [8] = experiment: Antiviral activity against Vaccinia virus in E6SM cell cultures; type: functional; conditions: Homo sapiens; procedure, shortened: as §2
L1210 [9] = experiment: Cytotoxicity against L1210 leukemia cells; type: functional, cell-based; conditions: Mus musculus; procedure, shortened: as §1

Cc1n[nH]c2c(O)cc3c(c12)C(CCl)CN3C(=O)c1cc(C(=O)Nc2cc(C(=O)NCCC(=N)N)n(C)c2)n(C)n1 (stereo not given) showed an IC50 (Daudi) of 150 nM, an IC50 (CCRF-CEM) of 230 nM and an IC50 (L1210 [1]) of 58 nM. It also gave an IC50 (FM3A) of 1600 nM and an IC50 (MOLT-4) of 340 nM.
With Cn1cc(NC(=O)c2cc(NC(=O)c3cc(C(=O)N4CC(CCl)c5c4cc(O)c4c5cnn4Cc4ccccc4)nn3C)cn2C)cc1C(=O)NCCC(=N)N (stereo not given) the IC50 (Daudi) was 38 nM, the IC50 (CCRF-CEM) was 210 nM and the IC50 (L1210 [1]) was 600 nM. It also gave an IC50 (FM3A) of 5600 nM and an IC50 (MOLT-4) of 160 nM.
With Cc1n[nH]c2c(O)cc3c(c12)C(CCl)CN3C(=O)c1cc(C(=O)Nc2cc(C(=O)Nc3cc(C(=O)NCCC(=N)N)n(C)c3)n(C)c2)n(C)n1 (stereo not given) the IC50 (Daudi) was 22 nM, the IC50 (CCRF-CEM) was 39 nM and the IC50 (L1210 [1]) was 19 nM. For the same molecule, the IC50 (FM3A) was 190 nM and the IC50 (MOLT-4) was 45 nM.
In the case of Cn1cc(NC(=O)c2cc(C(=O)N3CC(CCl)c4c3cc(O)c3c4cnn3Cc3ccccc3)nn2C)cc1C(=O)NCCC(=N)N (stereo not given), the IC50 (Daudi) is reported as 11 nM, the IC50 (CCRF-CEM) is reported as 70 nM and the IC50 (L1210 [1]) is reported as 240 nM. For the same molecule, the IC50 (FM3A) was 4000 nM and the IC50 (MOLT-4) was 130 nM.
Cn1cc(NC(=O)c2cc(NC(=O)c3cc(NC(=O)c4cc(C(=O)N5CC(CCl)c6c5cc(O)c5c6cnn5Cc5ccccc5)nn4C)cn3C)cn2C)cc1C(=O)NCCC(=N)N (stereo not given) showed an IC50 (Daudi) of 100 nM, an IC50 (CCRF-CEM) of 400 nM and an IC50 (L1210 [1]) of 400 nM. It also gave an IC50 (FM3A) of 19300 nM and an IC50 (MOLT-4) of 310 nM.
Cc1n[nH]c2c(O)cc3c(c12)C(CCl)CN3C(=O)c1cc(C(=O)Nc2cc(C(=O)Nc3cc(C(=O)Nc4cc(C(=O)NCCC(=N)N)n(C)c4)n(C)c3)n(C)c2)n(C)n1.Cl (stereo not given) was tested, and the IC50 (Daudi) was 8.8 nM, the MIC (E6SM [2]) was > 0.16 µg/mL and the IC50 (CCRF-CEM) was 71 nM. The IC50 (L1210 [1]) was 7.4 nM, the MIC (E6SM [3]) was > 0.16 µg/mL and the MIC (E6SM [4]) was 0.16 µg/mL. The MIC (E6SM [5]) was > 0.16 µg/mL, the MCC (E6SM [6]) was 0.8 µg/mL and the IC50 (FM3A) was 31 nM. For the same molecule, the IC50 (MOLT-4) was 17 nM, the MIC (E6SM [7]) was > 0.16 µg/mL and the MIC (E6SM [8]) was 0.019 µg/mL.
Cc1n[nH]c2c(O)cc3c(c12)C(CCl)CN3C(=O)OC(C)(C)C (stereo not given) was tested, and the IC50 (Daudi) was 680 nM, the MIC (E6SM [2]) was > 1.6 µg/mL and the IC50 (CCRF-CEM) was 1260 nM. The IC50 (L1210 [1]) was 520 nM, the MIC (E6SM [3]) was > 1.6 µg/mL and the MIC (E6SM [4]) was > 1.6 µg/mL. For the same molecule, the MIC (E6SM [5]) was > 1.6 µg/mL, the MCC (E6SM [6]) was 8 µg/mL and the IC50 (FM3A) was 1400 nM. The IC50 (MOLT-4) was 1740 nM and the MIC (E6SM [7]) was > 1.6 µg/mL.
CC(C)(C)OC(=O)N1CC(CCl)c2c1cc(O)c1c2cnn1Cc1ccccc1 (stereo not given) was tested, and the IC50 (Daudi) was 7520 nM, the IC50 (CCRF-CEM) was 6720 nM and the IC50 (L1210 [1]) was 2710 nM. It also gave an IC50 (FM3A) of 18300 nM and an IC50 (MOLT-4) of 8550 nM.
Work on Cc1nn(Cc2ccccc2)c2c1C13CC1CN(C(=O)OC(C)(C)C)C3=CC2=O (racemic) yielded an IC50 (L1210 [9]) of 3.06 µM.
For Nc1nc2c(ncn2COCCO)c(=O)[nH]1 [ACYCLOVIR], the MIC (E6SM [2]) was 0.384 µg/mL (≈ 1.71 µM), the MIC (E6SM [3]) was > 400 µg/mL and the MIC (E6SM [4]) was 0.077 µg/mL (≈ 0.342 µM). For the same molecule, the MIC (E6SM [5]) was 0.077 µg/mL (≈ 0.342 µM), the MCC (E6SM [6]) was > 400 µg/mL and the MIC (E6SM [7]) was 48 µg/mL (≈ 213 µM).
In the case of O=c1[nH]c(=O)n([C@H]2C[C@H](O)[C@@H](CO)O2)cc1/C=C/Br [BRIVUDINE], the MIC (E6SM [2]) is reported as 0.128 µg/mL (≈ 0.384 µM), the MIC (E6SM [3]) is reported as > 400 µg/mL and the MIC (E6SM [4]) is reported as 240 µg/mL (≈ 720 µM). The MIC (E6SM [5]) was 0.015 µg/mL (≈ 0.045 µM), the MCC (E6SM [6]) was > 400 µg/mL and the MIC (E6SM [7]) was 240 µg/mL (≈ 720 µM). It also gave an MIC (E6SM [8]) of 0.077 µg/mL (≈ 0.231 µM).
Nc1nc2c(ncn2COC(CO)CO)c(=O)[nH]1 [GANCICLOVIR] was tested, and the MIC (E6SM [2]) was 0.019 µg/mL (≈ 0.0744 µM), the MIC (E6SM [3]) was > 100 µg/mL and the MIC (E6SM [4]) was 0.004 µg/mL (≈ 0.0157 µM). The MIC (E6SM [5]) was 0.004 µg/mL (≈ 0.0157 µM), the MCC (E6SM [6]) was > 100 µg/mL and the MIC (E6SM [7]) was 1.92 µg/mL (≈ 7.52 µM).
NC(=O)c1ncn([C@@H]2O[C@H](CO)[C@@H](O)[C@H]2O)n1 [RIBAVIRIN] gave an MIC (E6SM [2]) of 240 µg/mL (≈ 983 µM), an MIC (E6SM [3]) of 48 µg/mL (≈ 197 µM) and an MIC (E6SM [4]) of 48 µg/mL (≈ 197 µM). The MIC (E6SM [5]) was 240 µg/mL (≈ 983 µM), the MCC (E6SM [6]) was > 400 µg/mL and the MIC (E6SM [7]) was 240 µg/mL (≈ 983 µM). It also gave an MIC (E6SM [8]) of 16 µg/mL (≈ 65.5 µM).
